# Paper PMC6880868 (Cancer cell, 2019)
# Columns and labels:
# SU-DHL-1 xenograft = SU-DHL-1 xenograft efficacy; format: in vivo, mice
# Method in brief: (§1)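 NOD/SCID female mice were injected subcutaneously in 5 mg/ml Matrigel with MOLM-16 (3 × 10^6), SU-DHL-1 (1 × 10^7) or SUP-M2 (1 × 10^7) cells. At about 150 mm3, mice were size-matched and randomised. Test compound or vehicle (10% PEG400 + 90% PBS) was given on the indicated schedules. Tumours were measured 2–3 times weekly, with volume = length×width²/2. TGI was calculated from group medians.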
# SU-DHL-1 = experiment: RNA-seq analysis, SU-DHL-1; format: cell-based, human; conditions: SU-DHL-1, 24 hr
# STAT6 = STAT6 (Homo sapiens, UniProt P42226); experiment: Bio-Layer Interferometry binding, STAT6
# Chain of STAT6 (P42226 113-658): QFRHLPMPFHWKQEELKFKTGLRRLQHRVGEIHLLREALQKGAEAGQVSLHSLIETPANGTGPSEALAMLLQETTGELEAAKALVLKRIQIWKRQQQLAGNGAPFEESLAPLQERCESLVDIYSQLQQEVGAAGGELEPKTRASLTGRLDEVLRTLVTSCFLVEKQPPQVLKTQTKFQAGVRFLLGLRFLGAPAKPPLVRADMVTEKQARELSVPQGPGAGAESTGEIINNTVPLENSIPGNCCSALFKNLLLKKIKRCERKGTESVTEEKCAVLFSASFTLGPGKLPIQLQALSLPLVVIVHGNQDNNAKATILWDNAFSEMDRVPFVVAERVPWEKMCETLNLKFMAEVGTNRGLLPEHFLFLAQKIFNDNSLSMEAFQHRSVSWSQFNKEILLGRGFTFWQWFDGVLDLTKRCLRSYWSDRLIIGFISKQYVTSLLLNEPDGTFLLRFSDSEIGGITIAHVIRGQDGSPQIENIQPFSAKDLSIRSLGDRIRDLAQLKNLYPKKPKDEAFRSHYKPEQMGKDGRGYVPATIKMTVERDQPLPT
# Method in brief: (§2)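 Purified recombinant human STAT proteins were biotinylated, then direct binding of the test compound was measured by Bio-Layer Interferometry to give Kd.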
# [1] = Pharmacokinetics in tumor-bearing mice; format: in vivo, NOD/SCID female mice; conditions: single i.v. dose 25 mg/kg; 1, 3 and 6 hr
# Method in brief: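 In NOD/SCID female mice with subcutaneous MOLM-16 xenografts, mice were dosed i.v. Blood and tissues were collected at the indicated times, and drug levels were measured by a pharmacokinetics core.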
# MOLM-16 cells = experiment: RNA-seq analysis, MOLM-16; format: cell-based, human
# mutated STAT3 proteins [2] = target: mutated STAT3 proteins (Homo sapiens, UniProt P40763, Y705F); experiment: Degradation of mutated STAT3 proteins in cells; format: cell-based; conditions: DLD-1/STAT3 Y705F/Y705F cells, 1 μM, 24 hr
# Chain of mutated STAT3 proteins (Homo sapiens, UniProt P40763, Y705F) (Q96SW2 whole entry): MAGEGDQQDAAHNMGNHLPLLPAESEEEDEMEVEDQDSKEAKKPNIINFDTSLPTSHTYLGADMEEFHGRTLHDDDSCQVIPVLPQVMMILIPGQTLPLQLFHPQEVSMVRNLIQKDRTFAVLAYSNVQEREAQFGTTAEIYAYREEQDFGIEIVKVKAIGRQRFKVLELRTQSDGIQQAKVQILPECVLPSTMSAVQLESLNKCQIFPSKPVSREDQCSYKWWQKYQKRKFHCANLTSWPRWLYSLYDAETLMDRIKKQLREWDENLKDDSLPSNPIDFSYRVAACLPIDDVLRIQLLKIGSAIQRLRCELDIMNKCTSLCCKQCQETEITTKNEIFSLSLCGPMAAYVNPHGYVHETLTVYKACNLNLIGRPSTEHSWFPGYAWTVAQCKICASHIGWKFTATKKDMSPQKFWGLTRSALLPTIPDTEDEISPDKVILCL
# Chain of mutated STAT3 proteins (Homo sapiens, UniProt P40763, Y705F) (P40763 2-770 Y705F): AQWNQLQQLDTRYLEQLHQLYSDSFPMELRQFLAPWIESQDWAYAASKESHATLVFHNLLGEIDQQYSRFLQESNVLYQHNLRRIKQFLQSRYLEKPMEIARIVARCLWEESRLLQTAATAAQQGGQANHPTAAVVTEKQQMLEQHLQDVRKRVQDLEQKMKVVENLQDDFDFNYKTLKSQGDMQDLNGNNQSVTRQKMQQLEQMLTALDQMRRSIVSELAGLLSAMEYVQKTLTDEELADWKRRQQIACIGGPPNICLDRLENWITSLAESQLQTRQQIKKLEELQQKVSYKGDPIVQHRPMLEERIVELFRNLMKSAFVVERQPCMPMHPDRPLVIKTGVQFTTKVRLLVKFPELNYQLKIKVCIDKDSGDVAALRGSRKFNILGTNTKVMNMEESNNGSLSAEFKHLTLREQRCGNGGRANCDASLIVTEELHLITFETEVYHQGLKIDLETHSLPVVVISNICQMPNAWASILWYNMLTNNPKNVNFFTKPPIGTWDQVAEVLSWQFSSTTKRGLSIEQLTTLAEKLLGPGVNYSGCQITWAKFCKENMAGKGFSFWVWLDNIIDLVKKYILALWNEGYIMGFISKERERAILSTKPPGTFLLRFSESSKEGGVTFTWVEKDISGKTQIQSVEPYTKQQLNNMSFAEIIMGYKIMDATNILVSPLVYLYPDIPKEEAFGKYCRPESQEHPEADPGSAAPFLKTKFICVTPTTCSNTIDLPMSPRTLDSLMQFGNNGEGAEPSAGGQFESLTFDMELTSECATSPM
# mutated STAT3 proteins [3] = experiment: Degradation of mutated STAT3 proteins in cells; format: cell-based, human
# [4] = system: MOLM-16 and SU-DHL-1 cell lines; experiment: Cell cycle analysis by flow cytometry; format: cell-based, human; conditions: 1 μM, 48 hr
# Method in brief: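 After treatment, cells were washed twice in cold PBS and fixed overnight in 50% ethanol. They were stained 1 hr at 4°C with PI (50 μg/ml) plus DNase-free RNase A (0.2 μg/ml), then analysed by flow cytometry.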
# SUP-M2 tumor = experiment: SUP-M2 xenograft efficacy; format: in vivo, mice
# Method in brief: as §1
# MOLM-16 tumors = experiment: MOLM-16 xenograft efficacy; format: in vivo, NOD/SCID female mice
# Method in brief: as §1
# STAT3 [5] = target: T1, STAT3 (Homo sapiens, UniProt P40763); experiment: Fluorescence polarization; format: binding
# Method in brief: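 Competitive fluorescence polarisation assay. Recombinant STAT3 (25 nM) was premixed 5 min with 2.5 nM 5-FAM-labelled STAT3 SH2-domain ligand. The mix was added to serially diluted test compound and read after 1 hr at room temperature. Buffer: 50 mM NaCl, 10 mM HEPES pH 7.5, 1 mM EDTA, 0.01% Triton X-100, 2 mM DTT. IC50 came from nonlinear regression and was converted to Ki.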
# Target sequence in this assay (P40763 127-688): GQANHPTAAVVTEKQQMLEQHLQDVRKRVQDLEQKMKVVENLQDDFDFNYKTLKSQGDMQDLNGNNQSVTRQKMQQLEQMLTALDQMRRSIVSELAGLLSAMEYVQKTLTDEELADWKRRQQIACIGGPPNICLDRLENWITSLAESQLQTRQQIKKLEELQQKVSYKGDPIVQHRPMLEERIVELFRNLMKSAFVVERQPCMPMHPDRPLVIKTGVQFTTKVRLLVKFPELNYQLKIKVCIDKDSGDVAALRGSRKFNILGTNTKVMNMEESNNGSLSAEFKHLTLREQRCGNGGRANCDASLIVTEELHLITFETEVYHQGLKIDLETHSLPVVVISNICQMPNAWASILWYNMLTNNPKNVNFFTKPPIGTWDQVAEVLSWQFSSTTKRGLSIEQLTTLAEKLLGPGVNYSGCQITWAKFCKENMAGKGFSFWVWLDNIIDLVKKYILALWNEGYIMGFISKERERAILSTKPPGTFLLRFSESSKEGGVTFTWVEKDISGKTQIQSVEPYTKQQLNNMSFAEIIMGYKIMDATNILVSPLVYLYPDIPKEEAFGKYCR
# STAT3 [6] = target: T1, STAT3; experiment: STAT3 protein degradation in human cells; format: cell-based
# Method in brief: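 Treated cells were lysed in cell lysis buffer, resolved by SDS-PAGE, transferred to PVDF and probed by immunoblotting.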
# Target sequence in this assay (P40763 whole entry): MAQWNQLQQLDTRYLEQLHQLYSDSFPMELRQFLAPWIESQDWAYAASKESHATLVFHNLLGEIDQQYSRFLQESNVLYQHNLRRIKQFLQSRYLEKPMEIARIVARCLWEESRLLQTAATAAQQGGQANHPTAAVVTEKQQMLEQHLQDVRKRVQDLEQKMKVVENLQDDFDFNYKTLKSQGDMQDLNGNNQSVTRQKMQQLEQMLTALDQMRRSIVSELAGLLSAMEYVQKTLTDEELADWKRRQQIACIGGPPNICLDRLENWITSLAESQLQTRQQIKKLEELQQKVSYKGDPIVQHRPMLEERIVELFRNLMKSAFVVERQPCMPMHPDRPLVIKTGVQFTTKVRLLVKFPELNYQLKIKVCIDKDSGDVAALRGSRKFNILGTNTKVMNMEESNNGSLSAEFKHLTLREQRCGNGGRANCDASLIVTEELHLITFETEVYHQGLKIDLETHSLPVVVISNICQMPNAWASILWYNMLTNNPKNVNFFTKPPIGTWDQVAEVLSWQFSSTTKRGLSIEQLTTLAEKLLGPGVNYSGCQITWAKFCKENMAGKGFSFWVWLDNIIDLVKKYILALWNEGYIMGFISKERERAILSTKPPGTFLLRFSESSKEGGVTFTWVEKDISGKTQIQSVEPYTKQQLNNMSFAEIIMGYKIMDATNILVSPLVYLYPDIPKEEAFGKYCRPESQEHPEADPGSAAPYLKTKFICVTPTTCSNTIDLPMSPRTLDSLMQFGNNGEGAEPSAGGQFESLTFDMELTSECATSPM
# [7] = system: transcriptional activities of STAT1 or STAT5A/B; experiment: STAT1 and STAT5 dependent reporter cell lines; format: cell-based; conditions: STAT-dependent reporter cell lines
# Method in brief: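 Reporter cells (1000–2000) were seeded in duplicate plates, one for luciferase and one for CellTiter-Glo viability. Test compound was added 4–6 hr later, and cells were cultured 24 or 48 hr. Firefly and Renilla luciferase were read, and signals were normalised to cell number from the viability plate.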
# STAT3 target genes = experiment: qRT-PCR of STAT3 target genes in MOLM-16 tumors; format: in vivo, SCID mice; conditions: single dose 25 mg/kg i.v.
# Method in brief: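 SCID mice with MOLM-16 tumours received vehicle or test compound i.v. Total RNA was isolated from tumour lysates and STAT3 target genes were quantified by qRT-PCR.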
# [8] = Toxicity in immune competent mice; format: in vivo, CD-1 female mice
# Method in brief: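 Female CD-1 mice were given test compound i.v. at 50 or 100 mg/kg, or vehicle (10% PEG400 + 90% PBS), three times weekly for three weeks. Body weight was recorded 2–3 times per week. At the end, blood and major organs were taken for haematology, serum chemistry, organ coefficients and histology.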
# STAT2 = STAT2 (Homo sapiens, UniProt P52630); experiment: Bio-Layer Interferometry binding, STAT2
# Chain of STAT2 (P52630 138-702): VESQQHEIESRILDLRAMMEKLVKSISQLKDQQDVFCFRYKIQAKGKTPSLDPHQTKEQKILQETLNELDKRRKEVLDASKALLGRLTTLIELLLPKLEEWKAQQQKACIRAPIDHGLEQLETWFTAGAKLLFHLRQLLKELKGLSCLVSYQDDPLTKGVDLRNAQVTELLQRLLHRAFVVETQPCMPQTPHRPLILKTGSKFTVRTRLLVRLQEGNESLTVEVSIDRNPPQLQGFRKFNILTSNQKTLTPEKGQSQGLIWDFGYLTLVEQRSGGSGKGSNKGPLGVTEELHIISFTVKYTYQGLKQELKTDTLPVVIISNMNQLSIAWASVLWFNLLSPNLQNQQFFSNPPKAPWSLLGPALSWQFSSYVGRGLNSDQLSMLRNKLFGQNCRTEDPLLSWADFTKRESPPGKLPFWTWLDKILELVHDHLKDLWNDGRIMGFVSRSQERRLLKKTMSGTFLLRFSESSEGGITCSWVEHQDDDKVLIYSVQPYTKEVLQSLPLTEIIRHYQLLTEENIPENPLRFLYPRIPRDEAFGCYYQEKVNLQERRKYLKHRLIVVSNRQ
# Method in brief: as §2
# [9] = system: STAT proteins in MOLM-16 and SU-DHL-1 tumors; experiment: Multiplexed quantitative proteomics in xenograft tumors; format: in vivo, mice; conditions: 25 mg/kg i.v., 6 hr
# mouse STAT3 protein = mouse STAT3 protein (Mus musculus, UniProt P42227); experiment: Pharmacodynamics in mouse tissues; format: in vivo, CD-1 mice; conditions: single dose 100 mg/kg i.v.
# Chain of mouse STAT3 protein (P42227 whole entry): as the sequence (P40763 whole entry) above, with E760D counted along it
# Method in brief: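 Female outbred CD-1 mice received a single i.v. dose. At set time points, liver, spleen, heart and kidney were collected and analysed by immunoblotting.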
# MOLM-16 = experiment: 4-day CellTiter Glo cell viability assay, MOLM-16; format: cell-based; conditions: Homo sapiens, MOLM16, 96 h, read-out: IC50, growth inhibition
# STAT3 protein = STAT3 protein (Mus musculus, UniProt P42227); experiment: STAT3 degradation in murine cells; format: cell-based
# Chain of STAT3 protein (P42227 whole entry): as the sequence (P40763 whole entry) above, with E760D counted along it
# [10] = 100 mg/kg weekly or 50 mg/kg twice weekly for 4 weeks
# [11] = i.v. 50 and 100 mg/kg, three times a week for three weeks
smiles,measurement,setting,value
"NC(=O)CC[C@H](NC(=O)[C@@H]1CC[C@@H]2CCN(C(=O)CCCCCC#Cc3cccc4c3CN(C3CCC(=O)NC3=O)C4=O)C[C@H](NC(=O)c3cc4cc(C(F)(F)P(=O)(O)O)ccc4[nH]3)C(=O)N21)C(=O)NC(c1ccccc1)c1ccccc1 (stereo partly drawn) [SD-36, ((2-(((5S,8S,10aR)-8-(((S)-5-amino-1-(benzhydrylamino)-1,5-dioxopentan-2-yl)carbamoyl)-3-(8-(2-(2,6-dioxopiperidin-3-yl)-1-oxoisoindolin-4-yl)oct-7-ynoyl)-6-oxodecahydropyrrolo[1,2-a][1,5]diazocin-5-yl)carbamoyl)-1H-indol-5-yl)difluoromethyl)phosphonic acid]",tumor growth inhibited compared to the vehicle control,SU-DHL-1 xenograft; 50 mg/kg weekly,50%
same,tumor response,"SU-DHL-1 xenograft; 100 mg/kg on day 1, 3 and 5 per week",complete tumor regression
same,tumor response,SU-DHL-1 xenograft; 100 mg/kg weekly,rapid and complete tumor regression
same,tumors completely regressed,"SU-DHL-1 xenograft; 100 mg/kg weekly, after 2 doses, by day 12",7 out of 7
same,mice with no tumor returning,"SU-DHL-1 xenograft; 100 mg/kg weekly, day 122, >100 days after the last dosing",6 out of 7
same,tumor growth,"SU-DHL-1 xenograft; 25 and 50 mg/kg on day 1, 3 and 5 per week",effectively inhibited tumor growth
same,tumor volume reduced,"SU-DHL-1 xenograft; single dose 100 mg/kg, day 6",80%
same,genes down-regulated by ≥2-fold (p≤0.05),SU-DHL-1,701 genes
same,genes up-regulated by ≥2-fold (p≤0.05),SU-DHL-1,726 genes
same,Kd,STAT6,> 10000 nM
same,"drug exposure in plasma, tumor tissues and several organs",[1],good drug exposure
same,genes down-regulated by ≥2-fold (p≤0.05),"MOLM-16 cells; MOLM-16, 1 μM, 8 hr",125 genes
same,genes up-regulated by ≥2-fold (p≤0.05),"MOLM-16 cells; MOLM-16, 1 μM, 8 hr",34 genes
same,genes down-regulated ≥2-fold (p≤0.05),"MOLM-16 cells; MOLM-16, 24 hr",301 genes
same,"genes up- or down-regulated ≥2-fold (p≤0.05), total","MOLM-16 cells; MOLM-16, 24 hr",348 genes
same,genes up-regulated ≥2-fold (p≤0.05),"MOLM-16 cells; MOLM-16, 24 hr",47 genes
same,degradation of homozygous Y705F mutant STAT3,mutated STAT3 proteins [2],effectively degrades
same,degradation of endogenous D661Y and K658R mutant STAT3,"mutated STAT3 proteins [3]; 1 μM, 24 hr",efficiently degrades
same,degradation of STAT3 with mutations of Arg609 or Ser611/Ser613,"mutated STAT3 proteins [3]; transfected MDA-MB-231, 1 μM, 16 hr",resistant to degradation
same,cell cycle effect,[4],profound G1 arrest
same,tumor growth,SUP-M2 tumor; 50 mg/kg three times per week,completely inhibited tumor growth
same,tumor response,"SUP-M2 tumor; 100 mg/kg three times per week, tumor free until day 30",Complete tumor regression
same,tumors with complete tumor regression,"SUP-M2 tumor; 100 mg/kg twice a week for 3 weeks, day 29",5 out of 7
same,persistence of regression after cessation of treatment,MOLM-16 tumors; [10],at least 2 weeks
same,tumor response,MOLM-16 tumors; [10],complete tumor regression
same,tumor growth,MOLM-16 tumors; 25 and 50 mg/kg weekly for 4 weeks,effectively inhibited tumor growth
same,Ki,STAT3 [5],11 nM
same,STAT3 protein depleted,"STAT3 [6]; DEL, 250 nM, 7 hr",> 50%
same,STAT3 protein depleted,"STAT3 [6]; KI-JK, 250 nM, 7 hr",> 50%
same,levels of activated pSTAT3 (Y705),"STAT3 [6]; MOLM-16, 0.25 μM",effectively reduced
same,STAT3 protein depleted,"STAT3 [6]; MOLM-16, 250 nM, 4 hr",> 90%
same,cellular STAT3 protein in SD-36 insensitive cell lines,STAT3 [6]; SD-36 insensitive cell lines,effectively depleted
same,STAT3 protein depleted,"STAT3 [6]; SU-DHL-1, 250 nM, 7 hr",> 50%
same,hook effect,"STAT3 [6]; concentrations as high as 10 μM, all cell lines tested",not observed
same,levels of STAT3 protein in PBMCs,"STAT3 [6]; human PBMCs, 24 hr",potently and effectively reduced
same,transcriptional activities of STAT1 or STAT5A/B,[7],minimal effect
same,expression of a set of STAT3 target genes in tumors,STAT3 target genes,significantly down-regulated
same,numbers of neutrophils and platelets,"[8]; 100 mg/kg, three times a week for three weeks",slightly increased
same,"creatinine, blood urea nitrogen, calcium, albumin and total blood protein",[8]; data not shown,no significant effect
same,"counts of red or white blood cells, lymphocytes, monocytes or eosinophils",[8]; [11],no significant changes
same,"systemic toxicity by body weight, organ coefficient and hematology",[8]; [11],no obvious systemic toxicity
same,histology of mouse tissues,"[8]; mouse, in vivo",no significant effects
same,body weight,[8]; reversible one week after withdrawal,moderate body weight gain
same,Kd,STAT2,~5000 nM
same,effect on other STAT proteins in tumors,[9],no significant effect on other STAT proteins
same,"mouse STAT3 protein in liver, spleen, heart and kidney",mouse STAT3 protein,profound and durable depletion
same,IC50,MOLM-16,35 nM
same,STAT3 protein degradation in murine cells,STAT3 protein,efficiently degraded
